In ChEMBL document CHEMBL4513216, “Probing the Open Global Health Chemical Diversity Library for Multistage-Active Starting Points for Next-Generation Antimalarials” (ACS Infect Dis, 2020):

Test: Toxicity liver stage against HepG2, at 10uM
Format: cell-based
Design: test concentration 10 uM, cell line HepG2-A16-CD81EGFP
Conditions: human, HepG2-A16-CD81EGFP cells; read-out: INHIBITION
Summary of the method: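 Uninfected HepG2-A16-CD81EGFP cells, 3 × 10^3 per well, 1536-well, plated on prespotted compound at 10 μM final, parasite-free screening media added to match infected plates; puromycin 10 μM positive, DMSO 0.5% negative; run in parallel with 48 h PbLuc assay at 37 °C, 5% CO2; viability by CellTiter-Glo luminescence, normalized to controls.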

| Structure (SMILES) | cytotoxicity at 10 µM |
| --- | --- |
| CC(=O)NC[C@@H]1C=C(C)[C@H](CC(=O)NCc2cccnc2)C[C@H]1C(C)C | 4.33% |
| CC1=Nc2c(c(=O)[nH]n2C(C)C)C(c2cccc(OC(F)F)c2)S1 (stereo unspecified) | 8.13% |
| CCCc1cc(=O)[nH]c2nnc(SCC(=O)OC)n12 | 12.2% |
| Cc1ccc(S(=O)(=O)Nc2ccc(-n3nnn(C)c3=O)cc2)cc1 | -4.1% |
| Cn1nc(CN2CCOCC2)c2c1CN(C(=O)c1ccc[nH]1)C2 | 8.46% |
| CCS(=O)(=O)N1CCC2(CN(C(=O)c3cn(C)cn3)C2)C1 | 6.4% |
| O=C(NCCN1CCCC1)c1cc2c(s1)CCN2C(=O)c1ccccc1 | 0.559% |
| Cc1cccc(NC(=O)c2csc(NCC(C)C)n2)n1 | -3.33% |
| O=C(Cn1nc2c(cc1=O)CCCC2)N[C@@H](Cc1ccccc1)C(=O)O | 3.17% |
| COc1ccc(NCc2nc(=O)n(CCC(C)C)[nH]2)cc1 | -2.9% |
| Cc1nc(N2CCOCC2)ncc1-c1cc(O)nc(N2CCCC2)n1 | 7.63% |
| Cc1nn(CCNC(=O)c2cc(C3CC3)[nH]n2)c(C)c1Cl | -3.73% |
| COc1ccc2c(=O)ccn(CC(=O)O)c2c1 | 10.2% |
| CC(=O)N1CCCC(c2nccnc2Nc2nc(C)cc(C)n2)C1 (stereo unspecified) | 1.43% |
| Cc1nn(C)c(C)c1NC(=O)CNC(c1ccccc1)C1CCCC1 (stereo unspecified) | -0.0764% |
| CC(C)c1ccc(OCCC(=O)N(C)CC(=O)N(C)C)cc1 | 4.72% |
| Cc1noc(C)c1CN(C)C(=O)C1CCCN1S(N)(=O)=O (stereo unspecified) | 7.89% |
| NC(=O)C1CCN(S(=O)(=O)c2cnn(-c3ccccc3)c2)CC1 | 8.51% |
| Cc1c(NC(=O)CN(C)S(C)(=O)=O)cccc1OC1CCCC1 | -0.302% |
| CNC(=O)CN(C)CC1(c2ccc(Br)cc2)CC1 | 3.89% |
| c1cc2c(cc1CN1CCN(Cc3noc(C4CC4)n3)CC1)OCO2 | 15.8% |

| Structure (SMILES) | cytotoxicity at 10 µM |
| --- | --- |
| CN(C)C1CCCN(C(=O)NCCNC(=O)C2CCCC2)C1 (stereo unspecified) | -7.4% |
| CN(Cc1ccco1)C(=O)NC(Cn1ccnc1)C(C)(C)C (stereo unspecified) | -3.36% |
| Cc1noc(C)c1C(=O)NCCN1CCOCC1 | -10.9% |
| N#Cc1ccccc1N1CCN(C(=O)NCCN2CCOCC2)CC1 | 1.08% |
| COC(=O)N1CCC(Nc2cccc(F)c2C#N)CC1 | 18.1% |
| COc1cc(CNC(=O)C(C)SC)cc(Br)c1OC (stereo unspecified) | 0.247% |
| c1ccc(-c2cc(CN3CCc4cncnc4C3)on2)cc1 | 11.3% |
| Cc1ccc(Cl)cc1NC(=O)C1CC(=O)N(Cc2ccccn2)C1 (stereo unspecified) | 4.67% |
| COCc1csc(NC(=O)N2CCC(Cc3cnn(C)c3)C2)n1 (stereo unspecified) | 3.13% |
| O=C1OCCN1CCS(=O)(=O)c1cccc(Br)c1 | 6.29% |
| CNC(=O)C(NC(=O)CCc1cccc(OC2CCCC2)c1)C(C)C (stereo unspecified) | 10.9% |
| CCn1cc(S(=O)(=O)N2CCC(C)Sc3ccccc32)cn1 (stereo unspecified) | 3.34% |
| N#Cc1ccc(N2CCCN(c3nccs3)CC2)nc1 | 32.5% |
| CC(Cn1ccnc1)NC(=O)NCCN1CCc2ccccc2C1 (stereo unspecified) | 7.65% |
| Cc1sc(CS(C)(=O)=O)nc1-c1ccc(Cl)cc1 | -4.07% |
| OCC1CN(Cc2nc(C(F)(F)F)cs2)c2ccccc2O1 (stereo unspecified) | 3.97% |
| CC(=O)NC1CCCN(C(=O)CNc2cc(Cl)cc(Cl)c2)C1 (stereo unspecified) | -1.68% |
| O=C(NCc1ccc(F)cc1)N1CCC(C2OCCO2)CC1 | -2.39% |
| CS(=O)(=O)Nc1ccc2c(c1)NC(=O)CC2c1cnn2cccnc12 (stereo unspecified) | -1.77% |
| CN1CCN(Cc2c(Cl)ccc(O)c2Cl)CC1C(=O)O (stereo unspecified) | 9.46% |
| CC(C)(C)c1ncc2c(n1)CN(C(=O)c1ccc3[nH]cnc3c1)C2 | -2.62% |

| Structure (SMILES) | cytotoxicity at 10 µM |
| --- | --- |
| COCCN1CCN(Cc2nc3c(s2)CCCC3)[C@H]2CS(=O)(=O)C[C@H]21 | 6.81% |
| Cc1ncc(CC(=O)N2CCCC(COc3ccc(F)cc3)C2)c(=O)[nH]1 (stereo unspecified) | -142% |
| O=C(C1CNCCN1C(=O)CCOc1ccccc1)N1CCCC1 (stereo unspecified) | -7.42% |
| CCc1nc2c(c(N3CCOCC3)n1)CCN(C(=O)N1CCCC1)CC2 | 7.6% |
| c1cc(N2CCC(c3nnc(Cn4ccnc4)n3C3CC3)CC2)ccn1 | -4.31% |
| COc1nc(C)c(C(=O)N2CCN(c3ncccc3C)CC2)s1 | 2.87% |
| Cc1noc(C)c1CN1CC2(CCN(Cc3c[nH]cn3)CC2)CC1=O | 8.62% |
| COc1ccc(CN2CCCC2)cc1Oc1ccc2c(c1)CC(CN)O2 (stereo unspecified) | -10.5% |
| CS(=O)(=O)N1CCC(Oc2ccc(C(=O)NCCC(N)=O)cc2Cl)CC1 | -1.28% |
| O=c1cc(N2CCCCC2)cnn1Cc1noc(C2CCCO2)n1 (stereo unspecified) | -47.1% |
| COc1ccnc(CNc2nc(C)nc(C)c2C)c1 | -1.7% |
| CC(C)N1CCCC2(CCN(Cc3nncn3C(C)C)C2)C1=O (stereo unspecified) | -108% |
| Cc1nn(C)c(C)c1-c1nc2cc(S(=O)(=O)N3CCCC3)ccc2n1C | -6.05% |
| Cc1cc(CN2CCC(CNC(=O)c3cnc(C)nc3C)C2)[nH]n1 (stereo unspecified) | -140% |
| COc1ccc(F)c(CN2CCC3(CCC(=O)N(CC(N)=O)C3)CC2)c1 | 12% |
| NC(=O)CN1CCC(C(=O)N2CCCC(OCc3cccnc3)C2)CC1 (stereo unspecified) | -1.88% |
| Cc1nc(C2CCCN(C(=O)c3ccnc(N(C)C)c3)C2)no1 (stereo unspecified) | -4.77% |
| CC(C(=O)NC(N)=O)N(C)CCCc1cc(-c2ccccc2)no1 (stereo unspecified) | -8.63% |
| Cc1noc(C)c1C(=O)N1CCCC(c2cc(C(F)(F)F)[nH]n2)C1 (stereo unspecified) | -0.855% |
| Cc1cc(NC(=O)CN2CCCC2c2c(C)nn(C)c2Cl)on1 (stereo unspecified) | -0.945% |
| Cc1ncc(CN2CCC(N(C)Cc3noc(C4CC4)n3)C2)s1 (stereo unspecified) | -3.16% |

| Structure (SMILES) | cytotoxicity at 10 µM |
| --- | --- |
| CN(Cc1ccco1)C(=O)c1cccc(N2CCCC2=O)c1 | -4.5% |
| CCc1nc(C2CCCN2Cc2cc(=O)n(C)c(=O)n2C)no1 (stereo unspecified) | -11.5% |
| CC(NC(=O)Cn1ccc(=O)n(C)c1=O)c1ccccc1F (stereo unspecified) | -10.6% |
| CC(=O)Nc1nc(C(=O)N2CCCCC2Cn2cccn2)cs1 (stereo unspecified) | -31.4% |
| Cc1nc(CN(C)C2CCN(Cc3ccc(C(N)=O)cc3)C2)no1 (stereo unspecified) | -12.7% |
| Cc1nn(C)c(N2CCOCC2)c1CNCc1ccnn1C | -1.66% |
| Cc1nc(CN2CCCN(C(=O)c3c(C)noc3C)CC2)cs1 | -2.87% |
| O=C(CS(=O)(=O)c1ccccc1Cl)NC1CCCCNC1=O (stereo unspecified) | -13.2% |
| CCc1ncc(CN(C)C2CCN(C(C)C)CC2)cn1 | -3.91% |
| O=C(NCc1cnc2n1CCN(Cc1ccsc1)CC2)C1CCC1 | -2.53% |
| CSc1ccc(CNC(c2ccccc2F)c2nccn2C)cc1 (stereo unspecified) | 1.75% |
| COCCN1CCc2cc(C(=O)N(C)C)c(NCC3CC3)nc2CC1 | 4.44% |
| Cc1cccc(CN2CCc3ncnc(N4CCCC4)c3CC2)n1 | -145% |
| CC(C)N1CCOCC2(CCCN(C(=O)c3cn(C)cn3)C2)C1 (stereo unspecified) | 1.88% |
| Cn1cc(CN2C[C@H](Oc3ncccc3F)[C@H]3OCCC[C@H]32)cn1 | 2.72% |
| CN(C)C(=O)CN1CCCC2(CCN(c3ccc(C#N)cn3)C2)C1 (stereo unspecified) | 4.01% |
| CC(C)C(=O)N1CCC[C@]2(C(=O)N(C)C)CN(c3ccccn3)C[C@@H]2C1 | 30.7% |
| CC1CCCCN1S(=O)(=O)NCCNC(=O)c1ncccc1O (stereo unspecified) | 2.34% |
